Data reported in ChEMBL document CHEMBL2040708, “Rational design, synthesis, and pharmacological properties of pyranochalcone derivatives as potent anti-inflammatory agents” (Eur J Med Chem, 2012).
Activity calls are given as the source filed them. No cut-off for these calls is given here.

Tests used:
Mus musculus = experiment: Antiinflammatory activity in ICR mouse assessed as decrease in carrageenan-induced paw edema at 10 mg/kg, ip administered 30 mins prior to carrageenan-challenge measured at 4 hrs relative to vehicle treated control; type: functional; settings: route intraperitoneal
How it was run: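 Male ICR mice dosed i.p. 30 min before subplantar injection of freshly prepared 1% carrageenan suspension into the right hind paw. Footpad thickness measured with a gauge caliper at 1, 2, 3, 4 and 5 h. Inhibition calculated from increase in paw thickness versus the control group; mean (SEM), n = 5.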

[1] = target: T1, Nitric oxide synthase, inducible (Mus musculus, UniProt P29477); experiment: Inhibition of iNOS in mouse RAW264.7 cells assessed as inhibition of LPS-induced nitric oxide production for 2 hrs by DAF-FMDA dye based fluorometric assay; type: cell-based
T1 sequence (P29477 whole entry): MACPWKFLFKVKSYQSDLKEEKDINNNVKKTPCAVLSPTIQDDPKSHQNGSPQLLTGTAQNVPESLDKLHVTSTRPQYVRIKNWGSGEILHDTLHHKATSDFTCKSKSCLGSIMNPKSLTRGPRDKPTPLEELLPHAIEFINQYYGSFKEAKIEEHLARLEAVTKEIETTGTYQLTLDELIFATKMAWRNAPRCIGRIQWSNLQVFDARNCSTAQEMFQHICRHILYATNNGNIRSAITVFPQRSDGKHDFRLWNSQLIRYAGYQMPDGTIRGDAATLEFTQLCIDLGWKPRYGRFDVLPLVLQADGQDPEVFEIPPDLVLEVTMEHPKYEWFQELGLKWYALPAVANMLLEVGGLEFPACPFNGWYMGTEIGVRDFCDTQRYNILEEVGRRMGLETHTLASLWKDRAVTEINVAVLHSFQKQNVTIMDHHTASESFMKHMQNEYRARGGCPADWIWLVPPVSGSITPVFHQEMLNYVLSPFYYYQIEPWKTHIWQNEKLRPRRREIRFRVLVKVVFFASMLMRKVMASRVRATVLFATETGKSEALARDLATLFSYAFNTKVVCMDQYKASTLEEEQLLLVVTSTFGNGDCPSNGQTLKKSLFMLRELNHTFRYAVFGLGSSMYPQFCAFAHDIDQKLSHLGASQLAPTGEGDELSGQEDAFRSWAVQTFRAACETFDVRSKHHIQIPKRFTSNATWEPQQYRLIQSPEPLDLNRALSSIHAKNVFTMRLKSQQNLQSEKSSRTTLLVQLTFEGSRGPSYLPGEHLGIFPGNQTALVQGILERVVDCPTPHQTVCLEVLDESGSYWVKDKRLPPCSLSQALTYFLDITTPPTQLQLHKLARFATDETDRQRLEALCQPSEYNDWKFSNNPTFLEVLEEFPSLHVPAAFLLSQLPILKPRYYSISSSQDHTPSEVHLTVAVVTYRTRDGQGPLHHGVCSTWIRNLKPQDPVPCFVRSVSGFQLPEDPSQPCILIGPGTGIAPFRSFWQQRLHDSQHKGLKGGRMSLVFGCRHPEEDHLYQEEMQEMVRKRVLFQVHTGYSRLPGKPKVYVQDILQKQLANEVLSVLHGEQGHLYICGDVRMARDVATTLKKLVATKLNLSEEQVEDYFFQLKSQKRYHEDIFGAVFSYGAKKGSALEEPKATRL

RAW264.7 [2] = experiment: Cytotoxicity against mouse RAW264.7 cells after 24 hrs by MTT assay in the absence of LPS; type: cell-based; settings: RAW264.7, 24 h
How it was run: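 RAW264.7 cells at 5 × 10⁴/well, exposed to a range of concentrations in serum-free medium for 24 h. MTT (5 mg/mL in saline) added for a further 4 h, formazan dissolved in DMSO, absorbance read at 540 nm. Viability expressed relative to the blank control.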

RAW264.7 [3] = experiment: Cytotoxicity against mouse RAW264.7 cells after 24 hrs by MTT assay in the presence of LPS; type: cell-based; settings: RAW264.7, 24 h
Rattus norvegicus [4] = experiment: Antiarthritic activity in Lewis rat adjuvant-induced arthritis model assessed as decrease in complete Freund's adjuvant-induced arthritis administered daily oral doses for 14 days post inflammation development signs; type: functional, organism-based
How it was run: (§1)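 Male Lewis rats, 12 weeks old, six per group, injected with CFA at the tail base. Vehicle (2% Tween 80/0.5% methylcellulose) given orally for 7 d until full joint inflammation, then randomized and dosed orally daily for 14 d at 10 or 25 mg/kg. Arthritis scored daily on hind paw erythema, swelling, joint tenderness, movement and posture. Body weight tracked; means ± S.E.M.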

Rattus norvegicus [5] = experiment: Antiarthritic activity in Lewis rat adjuvant-induced arthritis model assessed as decrease in complete Freund's adjuvant-induced weight loss administered daily oral doses for 14 days post inflammation development signs; type: functional, organism-based; how it was run: as §1
Rattus norvegicus [6] = experiment: Antiarthritic activity in Lewis rat adjuvant-induced arthritis model assessed as decrease in complete Freund's adjuvant-induced suppression of histopathological changes at 25 mg/kg/day, po for 14 days post inflammation development signs by Hematoxylin and eosin staining; type: functional, organism-based
How it was run: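 CFA-induced arthritis in male Lewis rats, dosed orally each day for 14 d after a 7 d vehicle lead-in. Animals sacrificed, foot pads fixed in neutral buffered formal saline and embedded in paraffin. 5 µm sections stained with H&E and examined under the microscope.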

Row | Compound | IC50 [1] [µM] | inhibition in vivo at 10 mg/kg (Mus musculus) [%] | IC50 (RAW264.7 [2]) [µM] | IC50 (RAW264.7 [3]) [µM] | inhibition (Rattus norvegicus [4]) | inhibition (Rattus norvegicus [5]) | inhibition (Rattus norvegicus [6])
1 | COc1ccc2c(c1)c(CC(=O)O)c(C)n2C(=O)c1ccc(Cl)cc1 [INDOMETHACIN] | 20 | 45.8 | > 80 | > 80 |  |  | 
2 | CC1(C)C=Cc2c(ccc(C(=O)/C=C/c3ccc(Br)cc3)c2O)O1 | 17.8 | 27.6 | > 80 | > 80 |  |  | 

These reach a lower IC50 [1]. Values come first.

Row | IC50 [1] [µM] | Compound | inhibition in vivo at 10 mg/kg (Mus musculus) [%] | IC50 (RAW264.7 [2]) [µM] | IC50 (RAW264.7 [3]) [µM] | inhibition (Rattus norvegicus [4]) | inhibition (Rattus norvegicus [5]) | inhibition (Rattus norvegicus [6])
3 | 5.4 | CC1(C)C=Cc2c(ccc(C(=O)/C=C/c3cccc(F)c3)c2O)O1 | 9 | > 80 | > 80 |  |  | 
4 | 6.2 | COc1cc(/C=C/C(=O)c2ccc3c(c2O)C=CC(C)(C)O3)cc(OC)c1OC | 34.4 | > 80 | > 80 |  |  | 
5 | 7.9 | COc1ccc(/C=C/C(=O)c2ccc3c(c2O)C=CC(C)(C)O3)cc1OC | 52.4 | > 80 | > 80 | Dose-dependent effect | Active | Active
